# The list is not random: actives were taken first. Their share in the collection is about 1.7%.
# SUMO1-SIM PPI = modulators of SUMO1 protein-protein interactions, primary screen, biochemical, uHTS. hit rate 0.33% among 360,000. Small ubiquitin-related modifier 1 (Homo sapiens), P63165. SUMO1 binding to a labelled peptide, TR-FRET, 1 h. inhibition, % at 20 µM; in the data active means inhibition above about 37%
# Target sequence (P63165 whole entry, looked up): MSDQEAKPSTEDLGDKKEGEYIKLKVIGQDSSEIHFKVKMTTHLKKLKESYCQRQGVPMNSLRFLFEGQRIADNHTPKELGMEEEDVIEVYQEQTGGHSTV
# DNMT1 inh = human DNMT1 methyltransferase inhibitors, primary screen, biochemical, molecular beacon, fluorescence, HinP1I cleavage, uHTS. DNA (cytosine-5)-methyltransferase 1 (Homo sapiens), P26358. inhibition (reported as % activation of signal), % at 10 µM. hit rate 0.83% among 360,000. AID 588458, 2011; in the data active means inhibition above about 50%
# Scp-1 inhibitor = Scp-1 phosphatase inhibitors, primary screen, biochemical, colorimetric, uHTS | Carboxy-terminal domain RNA polymerase II polypeptide A small phosphatase 1 (Homo … | Recombinant Scp1, phosphopeptide, malachite green phosphate absorbance | inhibition, % at 20 µM | hit rate 0.88% among 340,000 | AID 493091, 2011;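 active means inhibition above about 50% at 20 µM, limit read from the data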;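 further: plate controls were DMSO wells with enzyme for no effect and wells lacking enzyme for full effect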
#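 assay system = SCP-1 phosphatase catalytic domain, residues 76-261 | buffer or medium = 50 mM Tris acetate pH 5.5, 0.005% Tween-20, 10 mM MgCl2 | incubation = enzyme reaction 45 min at room temperature, colour 5 min, stabilisation 30 min | signal = Phosphate-binding colour reagent, absorbance read at 630 nm | measure = % inhibition at 20 µM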
# STEP inh = STEP phosphatase inhibitors, primary screen, biochemical, fluorescence intensity, uHTS | Tyrosine-protein phosphatase non-receptor type 5 (Homo sapiens), P54829 | recombinant STEP, OMFP fluorogenic substrate | AID 588621, 2011 | hit rate 0.25% among 360,000 | inhibition, % at 20 µM;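 active means inhibition at 20 µM, scaled per plate between control wells, above about 37%, limit read from the data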;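 further: 0% = DMSO with enzyme and substrate and 100% = substrate only without enzyme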
# Target sequence (P54829 whole entry, looked up): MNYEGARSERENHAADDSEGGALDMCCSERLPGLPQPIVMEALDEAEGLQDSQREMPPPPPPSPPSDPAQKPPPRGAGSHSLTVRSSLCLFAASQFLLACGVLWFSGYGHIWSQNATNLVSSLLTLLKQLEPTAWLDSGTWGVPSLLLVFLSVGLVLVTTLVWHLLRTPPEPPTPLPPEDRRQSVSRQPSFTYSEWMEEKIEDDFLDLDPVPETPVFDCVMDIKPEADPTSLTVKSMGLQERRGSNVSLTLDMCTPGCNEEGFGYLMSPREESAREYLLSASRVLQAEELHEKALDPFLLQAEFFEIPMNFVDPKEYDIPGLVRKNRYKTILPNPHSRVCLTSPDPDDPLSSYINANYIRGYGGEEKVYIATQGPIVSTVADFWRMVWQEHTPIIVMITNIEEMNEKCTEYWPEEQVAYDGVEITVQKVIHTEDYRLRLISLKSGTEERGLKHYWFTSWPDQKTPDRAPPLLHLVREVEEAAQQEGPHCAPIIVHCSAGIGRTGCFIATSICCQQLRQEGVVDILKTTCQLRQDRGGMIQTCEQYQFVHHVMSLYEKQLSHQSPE
#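 Assay system: isolated STEP enzyme / Timing: 20 min at room temperature, dark / Doses: 20 µM, 1% DMSO / Technique: fluorescence intensity, excitation 480 nm, emission 540 nm / Reagent: fluorogenic phosphatase substrate OMFP at 25 µM final / Measure: percent inhibition scaled to no-enzyme and uninhibited-enzyme controls, plate-pattern corrected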
# LMPTP block = LMPTP phosphatase inhibitors, primary screen, biochemical, fluorescence intensity, uHTS | hit rate 0.22% among 360,000 | recombinant LMPTP-A, OMFP fluorogenic substrate | inhibition, % at 20 µM | AID 651560, 2012;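 active means compounds that cut the enzyme signal by at least half of the control window in the single-dose screen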;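 further: plate controls were DMSO wells with enzyme plus substrate for no effect and substrate without enzyme for full effect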
#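 Test system – LMPTP-A phosphatase enzyme · Quantity – 0.625 nM LMPTP-A final · Reagent – OMFP substrate, 400 µM final · Dosing – one test concentration per compound, 20 µM, with 3% DMSO overall · Timing – 50 min enzyme reaction at room temperature, protected from light · Detection – fluorescence intensity · Controls – substrate-only low control, DMSO enzyme-plus-substrate high control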
# Beacon interf DR = spectral interference with molecular beacon fluorescence, dose response, artefact control for DNMT1 inhibitor project, biochemical, fluorescent molecular beacon; shares compounds with DNMT1 inh; 200 tested, under 10 active; spectral interference counter-screen; AID 602382, 2012; IC50, µM; call rule not given here
# DNMT1 inh conf = DNMT1 methyltransferase inhibitor retest, confirmation, biochemical, molecular beacon, fluorescence, single concentration; DNMT1 molecular beacon HinP1I cleavage; inhibition, % at 10 µM; hit rate 8% among 2,300; shares compounds with DNMT1 inh; AID 602385, 2012;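 active means average inhibition of at least 30% in the single-concentration confirmation test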
# Beacon interf = counter-screen for DNMT1 inhibitors: spectral interference; shares compounds with DNMT1 inh; DNMT1 molecular beacon spectral interference counterscreen, fluorescence 485/520; hit rate 1% among 2,300; activation (fluorescence interference), % at 10 µM;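 active means activation of at least 30% at 10 µM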;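 further: DNMT1 catalytic domain with a HinP1I cleavage step and a FAM/dabcyl DNA beacon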
# * marks the source's active call; other numbers are inactive results; x = not tested or not shown.
SMILES,SUMO1-SIM PPI,DNMT1 inh,Scp-1 inhibitor,STEP inh,LMPTP block,DNMT1 inh conf,Beacon interf,others
COc1ccc2nc(N3CCCC3)[nH]c2c1,-0.7,87.7*,-8.4,1.3,-0.7,6.0,2.5,
CCOC(=O)c1c(C)oc2c1c(C(c1ccccc1)N1CCOCC1)c(O)c1ccccc12 (stereo unspecified),7.3,-0.9,-2.4,1.1,3.2,x,x,
O=C(N1CCCC1)C12CC3CC(CC(Cl)(C3)C1)C2,0.6,1.8,-10.4,-3.2,-1.6,x,x,
COc1cc(OC)c2ccc(=O)oc2c1C(CCN1CCOCC1)c1ccc2c(c1)OCO2 (stereo unspecified),-4.7,60.9*,1.3,-1.2,-0.6,3.6,2.1,
CCOc1ccc(Br)cc1C(=O)Nc1ccc(C(=O)NCC(C)C)cc1,-3.9,62.6*,2.9,-5.8,-2.5,4.0,3.6,
COCC(C)NC(=O)CSc1nc2cc(S(=O)(=O)N3CCCCC3)ccc2o1 (stereo unspecified),-2.2,-0.9,-2.5,-0.3,-1.1,x,x,
Cc1cc(C(=O)COC(=O)c2cccnc2Cl)c(C)n1C,1.4,0.1,-3.6,1.7,-0.3,x,x,
CCc1cccc(NC(=O)COC(=O)c2c(C)nn(-c3ccccc3)c2C)c1,5.3,-0.7,x,2.6,0.1,x,x,
C=CCC[C@@H](Cc1ccc(F)cc1)C(=O)OC[C@@H](Cc1c[nH]c2ccccc12)NC(=O)[C@@H](CC=C)CC(=O)N[C@H](CO)Cc1ccccc1,7.8,74.2*,-11.0,2.0,59.8*,9.9,9.0,
Cc1cc2ccccc2cc1CN1CCOCC1,-2.1,58.1*,-5.2,1.2,-1.7,6.8,6.7,
CCC1=NN2C(=N)/C(=C\c3ccc(SCc4ccco4)o3)C(=O)N=C2S1,53.9*,107.6*,43.5,16.8,42.1,5.8,2.8,
COc1ccc(CNC(=O)c2cc3c(=O)n4ccccc4nc3n(Cc3cccnc3)c2=N)cc1,-21.6,2.5,5.2,-3.2,14.9,x,x,
C=CCn1c(NC(=O)c2ccc(C)cc2)nc2ccccc21,-10.9,-12.4,-8.6,2.1,1.2,x,x,
COC(=O)c1ccc(NC(=O)c2ccc(NC(=O)c3ccco3)cc2)cc1,54.4*,57.8*,7.0,14.7,47.9,2.3,-1.4,
NC(=O)CC(c1ccccc1)c1ccc2c(c1)OCO2 (stereo unspecified),20.5,1.1,-5.2,3.0,-0.6,x,x,
CCCc1cc(C(=O)Nc2cc(OC)ccc2OC)cs1,0.3,1.8,4.0,3.0,1.3,x,x,
Cc1cc(C)n(NC(=S)NC2CCCC2)c(=O)c1C#N,4.8,0.6,14.7,-1.4,-0.3,x,x,
COc1ccc(N(C(=O)Cn2nnc(-c3ccccc3F)n2)C(C(=O)NCC2CCCO2)c2ccc(Cl)cc2)cc1 (stereo unspecified),2.6,53.3*,-4.4,0.5,1.1,2.7,1.1,
COc1ccc(NC(=O)CC2Nc3cc(C)c(C)cc3NC2=O)c([N+](=O)[O-])c1 (stereo unspecified),-20.8,58.9*,4.5,3.9,3.3,1.1,2.5,
CCC(=O)c1ccc(OCC(=O)OCC(=O)N2c3ccccc3NC(=O)C2(C)C)cc1,12.0,9.0,9.4,5.1,1.2,x,x,
N#CCCN(C(=O)COC(=O)c1ccc(CNS(=O)(=O)c2ccc(F)c(Cl)c2)cc1)c1ccc(F)cc1,-1.7,-11.0,-12.9,-0.9,1.9,x,x,
COc1ccc(S(=O)(=O)N(C)c2nc3ccccc3n3c(CC(C)C)nnc23)cc1,-8.1,0.9,-1.4,1.3,-0.5,x,x,
COc1ccc2sc3c(=O)[nH]c4ccccc4c3c2c1,6.8,58.0*,-4.6,3.1,1.3,4.8,3.7,
CN(CC(=O)Nc1c(Cl)cccc1Cl)C(=O)C1CC(=O)N(Cc2ccccc2)C1 (stereo unspecified),-1.9,3.1,-6.5,3.0,-7.6,x,x,
O=C(COC(=O)Cc1ccccc1)NCc1ccc2c(c1)OCO2,4.6,1.7,27.4,-0.5,0.9,x,x,
SMILES,SUMO1-SIM PPI,DNMT1 inh,Scp-1 inhibitor,STEP inh,LMPTP block,DNMT1 inh conf,Beacon interf,others
COc1ccc(NC(=O)CN(C)C(=O)c2cccc(-n3cccc3)c2)cc1,18.9,83.1*,x,5.9,6.2,8.4,-0.4,
O=[N+]([O-])c1cc(/C=N/n2c(-c3ccncc3)n[nH]c2=S)ccc1Cl,6.8,54.9*,-8.0,-2.9,6.2,2.1,4.3,
O=C(Nc1ccc(Oc2ccccc2)cc1)c1csc(COCCO)n1,4.7,63.9*,x,0.3,0.3,1.4,3.4,
Cc1ccccc1C1NC(=O)c2ccccc2O1 (stereo unspecified),6.3,74.7*,0.8,-6.8,-0.6,3.5,4.5,
Cc1ccccc1NS(=O)(=O)c1nnc(NC(=O)C(C)C)s1,2.1,0.6,-10.4,-0.8,-1.4,x,x,
NC1=NC(=O)/C(=C/c2ccccc2OS(=O)(=O)c2ccccc2)S1,0.6,8.7,-4.2,-0.2,-3.2,x,x,
COc1ccc(C2C(C(C)=O)=C(O)C(=O)N2c2ccc(F)cc2)cc1 (stereo unspecified),-0.8,2.0,8.1,-1.9,-1.1,x,x,
CCN(CC(=O)Nc1ccccc1C(F)(F)F)C(=O)Cc1ccc2c(c1)CCC2,2.4,-3.5,-5.2,1.1,0.4,x,x,
O=C1CN(c2nc(-c3ccccc3)c3ccccc3n2)c2ccccc2N1,7.8,60.6*,2.4,-2.0,0.2,1.7,6.5,
COc1cc(S(=O)(=O)Nc2cccnc2)ccc1Cl,2.0,-4.5,-6.5,-0.7,-0.8,x,x,
O=C(N/N=C/c1cccc(F)c1)c1cc(-c2ccco2)nc2ccccc12,21.7,97.3*,81.1*,16.4,55.6*,67.8*,1.6,Beacon interf DR=>99
O=C(COC(=O)c1cncc(Br)c1)NCc1ccc(F)cc1,-0.4,-2.8,3.5,-0.6,-0.9,x,x,
COc1ccc(OC)c(/C=c2\sc3nc(-c4cccs4)nn3c2=O)c1,11.4,-3.2,-7.3,-7.5,1.4,x,x,
COc1ccc(N2CCCC2=O)cc1S(=O)(=O)N1CCOCC1,4.3,72.0*,x,-3.0,-3.2,1.3,3.2,
Cc1ccc(C(=O)NCCCNCCCN(C)C)cn1,-2.1,52.8*,-10.3,-1.1,-12.5,1.4,2.0,
